Measured values taken from ChEMBL document CHEMBL4480455, “Anti-inflammatory Property of Imperatorin on Alveolar Macrophages and Inflammatory Lung Injury” (J Nat Prod, 2019).
Activity calls are given as the source filed them. The calls are words filed in the database; no cut-off is given here.

Legend:
[1] = molecular target: T1, I-kappa-B kinase (Mus musculus) (UniProt Q60680+O88351+O88522); assay: Inhibition of zymosan-induced IKK phosphorylation in mouse MHS cells assessed as phosphorylated IKK level at 15 ug/ml by Western blot analysis relative to tubulin (reference value: 1.8); assay type: cell-based
In short: (§1)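 MH-S cells pretreated, then stimulated with zymosan 10 μg/mL. Phospho-JAK1 (Y1022/1023), phospho-STAT3 (Y705) and phospho-IKKα/β detected by Western blot against total protein and tubulin. Zymosan time course 1–30 min for JAK1/STAT3 and 1–60 min for IKK. Normalized to control; mean ± SD, n≥3.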

Mus musculus [2] = assay: Antiinflammatory activity in zymosan induced C57BL/6 mouse model of lung injury assessed as reduction in total protein level in BALF at 4 mg/kg, ip pretreated for 3 days followed by zymosan challenge and measured after 24 hrs; assay type: functional, organism-based
In short: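 Male C57BL/6 mice, 25–30 g. Dosed i.p. daily for 3 days, then zymosan 4 mg/kg in 40 μL saline given by intratracheal instillation. After 24 h, BALF collected with five 0.2 mL PBS washes and centrifuged. Supernatant assayed for PGE2 and total protein. Cells counted by hemocytometer, and ≥300 cells on stained smears scored for differential counts. Left lung weighed, dried at 48 °C for 48 h, reweighed for wet/dry ratio.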

Mus musculus [3] = species: Mus musculus; assay: Antiinflammatory activity in mouse MHS cells assessed as reduction in zymosan-induced TNFalpha protein expression at 1.5 to 15 ug/ml preincubated for 30 mins followed by zymosan challenge and measured after 6 to 24 hrs; assay type: functional, cell-based
In short: (§2)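 MH-S cells pretreated for 30 min, then given zymosan 10 μg/mL for 24 h. IL-6 and TNFα protein in culture supernatant assessed by cytokine array. Values normalized to control; mean ± SD, n≥3.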

[4] = Antiinflammatory activity in mouse MHS cells assessed as reduction in zymosan-induced iNOS protein expression at 1.5 ug/ml preincubated for 30 mins followed by zymosan challenge and measured after 6 to 24 hrs by Western blotting analysis relative to control (reference value: 2.93 +/- 0.84); assay type: functional
Mus musculus [5] = assay: Antiinflammatory activity in zymosan induced C57BL/6 mouse model of lung injury assessed as reduction in collagen deposition at 4 mg/kg, ip pretreated for 3 days followed by zymosan challenge and measured after 24 hrs by hydroxyproline assay; assay type: functional, organism-based
In short: (§3)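 Male C57BL/6 mice dosed i.p. for 3 days, then given zymosan (4 mg/kg, i.t.) or saline. Lungs harvested 24 h later. Right lung fixed in 10% formalin, embedded in paraffin, cut into 5 μm sections, stained with H&E or Masson's trichrome and examined by microscopy. Collagen also measured by hydroxyproline assay on lung lysates. Mean ± SD, n≥4.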

[6] = Antiinflammatory activity in mouse MHS cells assessed as reduction in zymosan-induced COX2 protein expression at 1.5 ug/ml preincubated for 30 mins followed by zymosan challenge and measured after 6 to 24 hrs by Western blotting analysis relative to control (reference value: 2.2 +/- 1.8); assay type: functional
[7] = molecular target: T1, I-kappa-B kinase (Mus musculus); assay: Effect on IKK phosphorylation in mouse MHS cells assessed as phosphorylated IKK level at 15 ug/ml by Western blot analysis relative to tubulin (reference value: 1); assay type: cell-based
[8] = Effect on iNOS protein expression in mouse MHS cells at 15 ug/ml after 30 mins by Western blotting analysis relative to tubulin (reference value: 1); assay type: ADME, cell-based; conditions: 0.5 h
Mus musculus [9] = species: Mus musculus; assay: Antiinflammatory activity in mouse MHS cells assessed as reduction in zymosan-induced IL-6 protein expression at 1.5 to 15 ug/ml preincubated for 30 mins followed by zymosan challenge and measured after 6 to 24 hrs; assay type: functional, cell-based; in short: as §2
[10] = molecular target: Tyrosine-protein kinase JAK1 (Mus musculus) (UniProt P52332); assay: Inhibition of zymosan-induced JAK1 phosphorylation in mouse MHS cells assessed as phosphorylated JAK1 level at 1.5 ug/ml by Western blot analysis relative to tubulin (reference value: 2.2); assay type: cell-based; in short: as §1
[11] = Cytotoxicity against mouse MHS cells assessed as effect on cell viability at 1.5 to 15 ug/ml measured after 30 mins by sulforhodamine B assay; assay type: cell-based; conditions: 0.5 h
Mus musculus [12] = assay: Antiinflammatory activity in zymosan induced C57BL/6 mouse model of lung injury assessed as reduction in immune cell infiltration at 4 mg/kg, ip pretreated for 3 days followed by zymosan challenge and measured after 24 hrs by H and E staining based microscopic analysis; assay type: functional, organism-based; in short: as §3
Mus musculus [13] = species: Mus musculus; assay: Antiinflammatory activity in mouse MHS cells assessed as reduction in zymosan-induced COX2 mRNA expression preincubated for 30 mins followed by zymosan challenge and measured after 6 to 24 hrs by TRIzol reagent based qRT-PCR analysis; assay type: functional, cell-based
In short: (§4)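 MH-S alveolar macrophages grown in RPMI 1640 with 10% FBS at 37 °C and 5% CO2. Cells pretreated for 30 min, then given zymosan 10 μg/mL for 6 h. mRNA measured by SYBR Green real-time PCR (95 °C 10 min; 42 cycles of 95 °C 10 s, 60 °C 60 s) with actin as reference. Normalized to control; mean ± SD, n≥3.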

[14] = Antiinflammatory activity in mouse MHS cells assessed as reduction in zymosan-induced iNOS protein expression at 15 ug/ml preincubated for 30 mins followed by zymosan challenge and measured after 6 to 24 hrs by Western blotting analysis relative to control (reference value: 2.93 +/- 0.84); assay type: functional
Mus musculus [15] = species: Mus musculus; assay: Antiinflammatory activity in mouse MHS cells assessed as reduction in zymosan-induced IL-6 mRNA expression preincubated for 30 mins followed by zymosan challenge and measured after 6 to 24 hrs by TRIzol reagent based qRT-PCR analysis; assay type: functional, cell-based; in short: as §4
[16] = molecular target: Tyrosine-protein kinase JAK1 (Mus musculus) (UniProt P52332); assay: Inhibition of zymosan-induced JAK1 phosphorylation in mouse MHS cells preincubated for 30 mins followed by zymosan challenge and measured after 6 to 24 hrs by Western blot analysis; assay type: cell-based
Mus musculus [17] = assay: Antiinflammatory activity in zymosan induced C57BL/6 mouse model of lung injury assessed as reduction in thinkened basement membrane at 4 mg/kg, ip pretreated for 3 days followed by zymosan challenge and measured after 24 hrs by H and E staining based microscopic analysis; assay type: functional, organism-based; in short: as §3
[18] = molecular target: Signal transducer and activator of transcription 3 (Mus musculus) (UniProt P42227); assay: Inhibition of zymosan-induced STAT3 phosphorylation in mouse MHS cells assessed as phosphorylated STAT3 level at 15 ug/ml by Western blot analysis relative to tubulin (reference value: 2.1); assay type: cell-based; in short: as §1
[19] = Effect on COX2 protein expression in mouse MHS cells at 15 ug/ml after 30 mins by Western blotting analysis relative to tubulin (reference value: 1); assay type: ADME, cell-based; conditions: 0.5 h
Mus musculus [20] = species: Mus musculus; assay: Antiinflammatory activity in mouse MHS cells assessed as reduction in zymosan-induced PGE2 production at 1.5 to 15 ug/ml preincubated for 30 mins followed by zymosan challenge and measured after 6 to 24 hrs by ELISA; assay type: functional, cell-based
In short: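 MH-S cells pretreated for 30 min, then given zymosan 10 μg/mL for 24 h. Supernatant PGE2 measured by competitive ELISA: acetylcholinesterase tracer plus monoclonal antibody, 4 °C for 18 h, Ellman's reagent development, absorbance at 405 nm. Mean ± SD, n≥3.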

[21] = Cytotoxicity against zymosan-induced mouse MHS cells assessed as effect on cell viability at 1.5 to 15 ug/ml preincubated for 30 mins followed by zymosan challenge and measured after 6 to 24 hrs by sulforhodamine B assay; assay type: cell-based
In short: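 MH-S cells exposed to test agent and zymosan (10 μg/mL). Viability by sulforhodamine B: fixed in 10% trichloroacetic acid, stained 30 min with 0.4% (w/v) SRB, dissolved in 10 mM Tris, read at OD 515 nm. Mean ± SD, n≥3.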

Tyrosine-protein kinase JAK1 (Mus musculus), sequence (P52332 whole entry): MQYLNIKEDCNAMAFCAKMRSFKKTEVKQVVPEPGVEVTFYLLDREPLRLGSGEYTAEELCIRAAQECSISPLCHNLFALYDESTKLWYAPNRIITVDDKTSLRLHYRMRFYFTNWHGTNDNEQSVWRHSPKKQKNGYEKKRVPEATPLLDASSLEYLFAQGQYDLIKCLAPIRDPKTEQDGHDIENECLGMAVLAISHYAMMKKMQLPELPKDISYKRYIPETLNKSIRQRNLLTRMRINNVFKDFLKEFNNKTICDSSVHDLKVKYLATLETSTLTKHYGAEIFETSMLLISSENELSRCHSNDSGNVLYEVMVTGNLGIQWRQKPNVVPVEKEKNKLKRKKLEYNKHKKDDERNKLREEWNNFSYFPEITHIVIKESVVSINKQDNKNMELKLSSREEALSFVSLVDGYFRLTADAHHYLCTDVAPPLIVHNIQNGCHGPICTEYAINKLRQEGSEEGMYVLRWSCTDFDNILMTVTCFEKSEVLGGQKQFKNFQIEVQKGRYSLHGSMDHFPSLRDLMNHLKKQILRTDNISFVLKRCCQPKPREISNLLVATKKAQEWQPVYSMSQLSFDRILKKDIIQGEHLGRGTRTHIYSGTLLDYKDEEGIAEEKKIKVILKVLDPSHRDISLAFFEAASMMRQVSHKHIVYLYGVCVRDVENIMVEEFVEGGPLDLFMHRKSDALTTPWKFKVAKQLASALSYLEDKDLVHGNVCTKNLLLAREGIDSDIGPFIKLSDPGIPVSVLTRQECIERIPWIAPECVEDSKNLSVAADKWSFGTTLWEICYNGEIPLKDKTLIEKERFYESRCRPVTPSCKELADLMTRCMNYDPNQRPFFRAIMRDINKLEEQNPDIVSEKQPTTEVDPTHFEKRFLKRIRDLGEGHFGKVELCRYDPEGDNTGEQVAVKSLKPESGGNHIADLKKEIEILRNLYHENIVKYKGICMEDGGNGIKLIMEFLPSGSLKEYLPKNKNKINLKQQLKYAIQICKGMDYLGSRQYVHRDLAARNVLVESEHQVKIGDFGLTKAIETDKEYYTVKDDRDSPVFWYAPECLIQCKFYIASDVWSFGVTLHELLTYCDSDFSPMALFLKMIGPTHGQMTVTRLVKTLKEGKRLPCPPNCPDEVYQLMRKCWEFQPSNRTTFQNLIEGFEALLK
Signal transducer and activator of transcription 3 (Mus musculus), sequence (P42227 whole entry): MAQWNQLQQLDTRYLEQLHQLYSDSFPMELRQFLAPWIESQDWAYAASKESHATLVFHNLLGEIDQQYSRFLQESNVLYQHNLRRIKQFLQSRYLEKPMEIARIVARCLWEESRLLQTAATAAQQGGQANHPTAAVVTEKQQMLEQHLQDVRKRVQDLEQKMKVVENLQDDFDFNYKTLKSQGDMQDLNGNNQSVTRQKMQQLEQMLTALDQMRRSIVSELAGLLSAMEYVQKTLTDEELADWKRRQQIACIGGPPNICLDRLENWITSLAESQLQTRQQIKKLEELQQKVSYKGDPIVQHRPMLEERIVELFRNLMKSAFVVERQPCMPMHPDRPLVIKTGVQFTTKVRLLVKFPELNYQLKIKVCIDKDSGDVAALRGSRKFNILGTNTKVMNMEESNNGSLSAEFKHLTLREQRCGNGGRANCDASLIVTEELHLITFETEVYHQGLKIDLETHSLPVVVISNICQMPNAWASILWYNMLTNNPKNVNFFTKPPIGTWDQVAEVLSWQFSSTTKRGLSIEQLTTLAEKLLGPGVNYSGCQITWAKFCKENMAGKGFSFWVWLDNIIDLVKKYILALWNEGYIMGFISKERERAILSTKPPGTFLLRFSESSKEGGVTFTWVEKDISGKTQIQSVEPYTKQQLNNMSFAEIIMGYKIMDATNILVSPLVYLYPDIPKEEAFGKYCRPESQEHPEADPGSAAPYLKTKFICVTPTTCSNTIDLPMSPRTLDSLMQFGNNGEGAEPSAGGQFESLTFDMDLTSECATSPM

In the case of CC(C)=CCOc1c2occc2cc2ccc(=O)oc12 [PENTOSALEN], the fold change (FC) [1] is reported as 1, the Activity (Mus musculus [2]) is reported as “Active” and the Activity (Mus musculus [3]) is reported as “Active”. For the same compound, the “fold change (FC)” value [4] was 2.5, the Activity (Mus musculus [5]) was “Active” and the “fold change (FC)” value [6] was 2.2. The fold change (FC) [7] was 1, the “fold change (FC)” value [8] was 0.9 and the Activity (Mus musculus [9]) was “Active”. The fold change (FC) [10] was 2.2, the Activity [11] was “Non-Toxic” and the Activity (Mus musculus [12]) was “Active”. The Activity (Mus musculus [13]) was “Dose-dependent effect”, the “fold change (FC)” value [14] was 1.5 and the Activity (Mus musculus [15]) was “Dose-dependent effect”. For the same compound, the inhibition [16] was “Dose-dependent effect”, the Activity (Mus musculus [17]) was “Active” and the fold change (FC) [18] was 1.3. For the same compound, the “fold change (FC)” value [19] was 0.7, the Activity (Mus musculus [20]) was “Active” and the Activity [21] was “Non-Toxic”.
